In experiment [1] the test system is SH-SY5Y. Nature of the experiment: Neuroprotective activity against 6-OHDA-induced toxicity in human SH-SY5Y cells assessed as reduction in condensed and fragmented nuclei at 10 uM pretreated for 1 hr followed by 6-OHDA challenge measured after 2 hrs by DAPI staining based assay relative to control. Particulars: time 3.0 hrs.
Experiment [2] is filed under the species Rattus norvegicus. Nature of the experiment: Neuroprotective activity against oxygen glucose deprivation/reperfusion-induced Wistar rat cortical brain assessed as concentration required to reduce glutamate release by measuring efficacy window. Type of experiment: functional. A digest of the protocol:
(§1)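 Male Wistar rat cortical slices (400 μm) in oxygenated ACSF, pH 7.4, 1 h at room temperature, then 30 min at 37 °C. OGD for 30 min in glucose-free ACSF with 11 mM sucrose under 95% N₂/5% CO₂. Compound added in the reoxygenation buffer. Glutamate and LDH release measured. Mean ± SEM of at least four experiments, ANOVA with Dunnett test.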

The species entered for experiment [3] is Rattus norvegicus. Nature of the experiment: Neuroprotective activity against oxygen glucose deprivation/reperfusion-induced Wistar rat cortical brain assessed as reduction in glutamate release by measuring minimal effective concentration. Type of experiment: functional. A digest of the protocol: as §1
Experiment [4] is filed under the species Rattus norvegicus. Nature of the experiment: Neuroprotective activity against oxygen glucose deprivation/reperfusion-induced Wistar rat cortical brain assessed as concentration required to reduce LDH release by measuring efficacy window. Type of experiment: functional. In outline: as §1
For experiment [5], the species on record is Rattus norvegicus. Nature of the experiment: Neuroprotective activity against oxygen glucose deprivation/reperfusion-induced Wistar rat cortical brain assessed as reduction in glutamate release relative to control. The arrangement: concentration or dose not given beside the values. Type of experiment: functional. In outline:
as §1

The species named for experiment [6] is Rattus norvegicus. Briefly: Neuroprotective activity against oxygen glucose deprivation/reperfusion-induced Wistar rat cortical brain assessed as reduction in LDH release by measuring minimal effective concentration. The format is functional. A digest of the protocol:
as §1

The species named for experiment [7] is Rattus norvegicus. Nature of the experiment: Neuroprotective activity against oxygen glucose deprivation/reperfusion-induced Wistar rat cortical brain assessed as reduction in LDH release relative to control. The arrangement: concentration or dose not given beside the values. The format is functional. A digest of the protocol:
as §1

Experiment [8] deals with SH-SY5Y. Briefly: Neuroprotective activity against glutamate-induced toxicity in human SH-SY5Y cells assessed as reduction in ROS production at 0.01 uM by DCFH-DA staining based assay. The format is functional, cell-based. Particulars: time 24.0 hrs, TDE = time-dependent effect. A digest of the protocol:
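Before treatment, SH-SY5Y cells loaded with DCFH-DA (5 μM, 30 min) and washed in PBS. Then 1 h compound pretreatment followed by glutamate 50 mM. Fluorescence read at 1 h or 24 h (ex 485, em 535 nm). Result expressed as % inhibition of glutamate-induced intracellular ROS. Mean ± SEM, 4 independent experiments in triplicate or quadruplicate.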

For experiment [9], the system named is SH-SY5Y. Briefly: Neuroprotective activity against 6-OHDA-induced toxicity in human SH-SY5Y cells assessed as condensed and fragmented nuclei at 0.01 uM pretreated for 1 hr followed by 6-OHDA challenge measured after 2 hrs by DAPI staining based assay relative to control. The format is functional. The conditions noted are these: time 3 hrs.
For experiment [10], the system named is SH-SY5Y. Nature of the experiment: Neuroprotective activity against glutamate-induced toxicity in human SH-SY5Y cells assessed as reduction in grade 2 to 3 toxicity at 0.01 uM pretreated for 1 hr followed by glutamate challenge measured after 24 hrs by phase-contrast light microscopic analysis. The format is functional, cell-based. Particulars: time 25.0 hrs. A digest of the protocol: (§2)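 SH-SY5Y cells pretreated with compound 1 h, then glutamate 50 mM for 24 h. Morphology examined and photographed by phase-contrast microscopy. Scored on USP 28 grade scale 0-4, with grades based on cell rounding, loss of intracytoplasmic granules, lysis and empty areas between cells. Control wells received medium only.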

For experiment [11], the system named is SH-SY5Y. Nature of the experiment: Neuroprotective activity against glutamate-induced toxicity in human SH-SY5Y cells assessed as cell viability at 0.01 uM pretreated for 1 hr followed by glutamate challenge measured after 24 hrs by MTT assay. The format is functional. Particulars: time 25 hrs, read-out: Activity.
Experiment [12] concerns SH-SY5Y. Nature of the experiment: Neuroprotective activity against glutamate-induced toxicity in human SH-SY5Y cells assessed as reduction in sub G0/G1 phase cells at 0.01 uM pretreated for 1 hr followed by glutamate challenge measured after 24 hrs by propidium staining based flow cytometry. The format is functional, cell-based. Particulars: time 25.0 hrs. A digest of the protocol:
(§3)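 Cells seeded 2.5 x 10⁵ cells/mL, pretreated with compound 1 h, then glutamate 50 mM for 24 h. Cells fixed in 70% ethanol (30 min, 4 °C), kept at -20 °C for at least 24 h, stained with propidium iodide and run on flow cytometer (563-607 nm band-pass). At least 1x10⁴ cells acquired per sample; sub-G0/G1 peak taken as apoptotic. Mean ± SEM, 4 independent experiments.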

Experiment [13] concerns SH-SY5Y. Nature of the experiment: Neuroprotective activity against glutamate-induced toxicity in human SH-SY5Y cells assessed as reduction in cell rounding at 0.01 uM pretreated for 1 hr followed by glutamate challenge measured after 24 hrs by phase-contrast light microscopic analysis. The format is functional, cell-based. The conditions noted are these: time 25.0 hrs. In outline: as §2

For experiment [14], the system named is SH-SY5Y. Briefly: Neuroprotective activity against 6-OHDA-induced toxicity in human SH-SY5Y cells assessed as increase in cell viability at 0.01 uM pretreated for 1 hr followed by 6-OHDA challenge measured after 2 hrs by MTT assay. Particulars: time 3.0 hrs. The format is functional, cell-based. In outline: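 SH-SY5Y cells (RPMI 1640, 10% FBS, 37 °C, 5% CO2, used in exponential growth) seeded 8 x 10⁴ cells/mL, attached 24 h, pre-incubated with compound 1 h, then 6-OHDA 55 μM for 2 h (6-OHDA freshly dissolved in nitrogen-gassed 5 μM ascorbic acid). Controls received medium with 5 μM ascorbic acid. Viability by MTT. Mean ± SEM of 4 independent experiments, each in triplicate or quadruplicate.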

The test system of experiment [15] is SH-SY5Y. Briefly: Neuroprotective activity against glutamate-induced toxicity in human SH-SY5Y cells assessed as increase in S phase cells at 0.01 uM pretreated for 1 hr followed by glutamate challenge measured after 24 hrs by propidium staining based flow cytometry. The format is functional, cell-based. The conditions noted are these: time 25.0 hrs. In outline:
as §3

Experiment [16] has as its system SH-SY5Y. Briefly: Neuroprotective activity against glutamate-induced toxicity in human SH-SY5Y cells assessed as reduction in condensed and fragmented nuclei at 0.01 uM pretreated for 1 hr followed by glutamate challenge measured after 24 hrs by DAPI staining based assay (reference value: 16.9 +/- 1.5%). Type of experiment: functional, cell-based. The conditions noted are these: time 25.0 hrs.

The test system of experiment [17] is SH-SY5Y. Briefly: Neuroprotective activity against glutamate-induced toxicity in human SH-SY5Y cells assessed as reduction in G0/G1 phase cells at 0.01 uM pretreated for 1 hr followed by glutamate challenge measured after 24 hrs by propidium staining based flow cytometry. The format is functional, cell-based. Particulars: time 25.0 hrs. A digest of the protocol:
as §3

Experiment [18] concerns SH-SY5Y. Briefly: Neuroprotective activity against glutamate-induced toxicity in human SH-SY5Y cells assessed as reduction in ROS production measured after 24 hrs by DCFH-DA staining based assay. The format is functional, cell-based. The conditions noted are these: dose 0.1-10 µM. In outline: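 Human SH-SY5Y neuroblastoma cells were preloaded with DCFH-DA (5 μM, 30 min) and washed in PBS. They were then pretreated for 1 h with compound (0.1-10 μM; DMSO stock diluted in PBS, final DMSO <0.01%) and challenged with glutamate (50 mM). Fluorescence (ex 485/em 535 nm) was read at 24 h and expressed as % inhibition of glutamate-induced ROS. Data are mean ± SEM of 4 experiments run in triplicate or quadruplicate.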

For experiment [19], the system named is SH-SY5Y. Nature of the experiment: Neuroprotective activity against glutamate-induced toxicity in human SH-SY5Y cells assessed as reduction in cell detachment at 0.01 uM pretreated for 1 hr followed by glutamate challenge measured after 24 hrs by phase-contrast light microscopic analysis. Type of experiment: functional, cell-based. The conditions noted are these: time 25.0 hrs. A digest of the protocol: as §2

Experiment [20] concerns SH-SY5Y. Nature of the experiment: Neuroprotective activity against glutamate-induced toxicity in human SH-SY5Y cells assessed as reduction in cell shrinkage at 0.01 uM pretreated for 1 hr followed by glutamate challenge measured after 24 hrs by phase-contrast light microscopic analysis. The format is functional, cell-based. The conditions noted are these: time 25.0 hrs. In outline: as §2

SMILES strings stand for the structures. The source made the active and inactive calls. The calls are words filed in the database; no cut-off is given here. Where only a bound is given, the exact number is not on record here.

On to `CN/C(C)=N/C1=Nc2ccccc2CS1`, for which, in the experiment with SH-SY5Y [1], the result was Active. Besides, the Efficacy is 5 µM in the experiment filed under Rattus norvegicus [2] and 1 µM in the experiment listed under Rattus norvegicus [4]. Moreover, the MEC came to 5 µM in the experiment listed under Rattus norvegicus [3] and 0.1 µM in the experiment filed under Rattus norvegicus [6]. Further, the Activity worked out at 43.6% in the experiment filed under Rattus norvegicus [5] and 40.1% in the experiment listed under Rattus norvegicus [7].

For `CN/C(C)=N/C1=Nc2ccccc2SC1`, the Efficacy in the experiment filed under Rattus norvegicus [2] is 0.1 µM; in the experiment filed under Rattus norvegicus [4], 100 µM. In addition, the MEC came to 0.1 µM in the experiment listed under Rattus norvegicus [3] and 100 µM in the experiment filed under Rattus norvegicus [6]. The Activity came out at 25.5% in the experiment listed under Rattus norvegicus [5] and 33.2% in the experiment listed under Rattus norvegicus [7].

Regarding `Nc1nc2ccc(OC(F)(F)F)cc2s1` [RILUZOLE], the Activity result in the experiment on SH-SY5Y [8] was “Tde”; with SH-SY5Y [9], above 20%; in the experiment on SH-SY5Y [18] it was “Dose-Dependent Effect”. Moreover, the result with SH-SY5Y [10], in the experiment on SH-SY5Y [12], in the experiment with SH-SY5Y [13], with SH-SY5Y [14], in the experiment with SH-SY5Y [15] and in the experiment with SH-SY5Y [16] was Active. Moreover, the outcome with SH-SY5Y [17], in the experiment with SH-SY5Y [19] and with SH-SY5Y [20] was Active. Also, in the experiment on SH-SY5Y [11], the viability at 0.01 µM was 65%.

As to `CCN(CC)/C(C)=N/C1=Nc2ccccc2SC1`, the Efficacy entry in the experiment listed under Rattus norvegicus [2] and in the experiment listed under Rattus norvegicus [4] was “inactive” each time. The MEC result in the experiment listed under Rattus norvegicus [3] and in the experiment filed under Rattus norvegicus [6] was “inactive” each time. Moreover, the result in the experiment filed under Rattus norvegicus [5] and in the experiment filed under Rattus norvegicus [7] was inactive.

As to `CCCN(CCC)/C(C)=N/C1=Nc2ccc(OC(F)(F)F)cc2CS1`, the Efficacy in the experiment listed under Rattus norvegicus [2] is 0.01 µM; in the experiment filed under Rattus norvegicus [4] it was 0.1 µM. Further, the results for the MEC in the experiment listed under Rattus norvegicus [3] and in the experiment filed under Rattus norvegicus [6] were 0.01 µM and 0.1 µM, respectively. For the same compound, the Activity in the experiment listed under Rattus norvegicus [5] came out at 17.8%; in the experiment filed under Rattus norvegicus [7] it was 31%.

As for `C/C(=N\C1=Nc2ccccc2SC1)N(C)C`, the Efficacy result in the experiment filed under Rattus norvegicus [2] and in the experiment listed under Rattus norvegicus [4] was “inactive” throughout. Moreover, the MEC result in the experiment listed under Rattus norvegicus [3] and in the experiment listed under Rattus norvegicus [6] was “inactive” in each case. For the same compound, the outcome in the experiment listed under Rattus norvegicus [5] and in the experiment listed under Rattus norvegicus [7] was inactive.

`NC1=Nc2ccc(OC(F)(F)F)cc2CS1`: in the experiment filed under Rattus norvegicus [2], the Efficacy came out at 0.001 µM. The MEC in the experiment filed under Rattus norvegicus [3] was 0.001 µM. Besides, in the experiment listed under Rattus norvegicus [4], the Efficacy entry is “inactive”. For the same compound, the Activity in the experiment listed under Rattus norvegicus [5] is 69.1%. Moreover, the MEC result in the experiment listed under Rattus norvegicus [6] is “inactive”. The result in the experiment listed under Rattus norvegicus [7] was inactive.

Turning to `CCCN(CCC)/C(C)=N/C1=Nc2ccccc2SC1`, the Efficacy entry in the experiment filed under Rattus norvegicus [2] is “inactive”. The MEC entry in the experiment filed under Rattus norvegicus [3] is “inactive”. In the experiment filed under Rattus norvegicus [4], the Efficacy came out at 10 µM. For the same compound, the outcome in the experiment listed under Rattus norvegicus [5] was inactive. In the experiment listed under Rattus norvegicus [6], the MEC turned out to be 10 µM. Moreover, the Activity in the experiment filed under Rattus norvegicus [7] is 53.5%.

In the case of `CCN(CC)/C(C)=N/C1=Nc2ccc(OC(F)(F)F)cc2CS1`, the Efficacy result in the experiment listed under Rattus norvegicus [2] and in the experiment listed under Rattus norvegicus [4] was “inactive” each time. Further, the MEC entry in the experiment listed under Rattus norvegicus [3] and in the experiment listed under Rattus norvegicus [6] was “inactive” each time. Also, the result in the experiment filed under Rattus norvegicus [5] and in the experiment listed under Rattus norvegicus [7] was inactive.

With `C/C(=N\C1=Nc2ccccc2CS1)N(C)C`, the Efficacy in the experiment filed under Rattus norvegicus [2] and in the experiment listed under Rattus norvegicus [4] was 0.01 µM in each case. Moreover, the MEC in the experiment listed under Rattus norvegicus [3] and in the experiment listed under Rattus norvegicus [6] was 0.01 µM throughout. The Activity was 72.7% in the experiment listed under Rattus norvegicus [5] and 78.4% in the experiment listed under Rattus norvegicus [7].

As for `CCCNC(=S)NC1=Nc2ccccc2CS1`, the Efficacy in the experiment listed under Rattus norvegicus [2] came out at 0.001 µM. Besides, the MEC in the experiment filed under Rattus norvegicus [3] was determined as 0.001 µM. In the experiment filed under Rattus norvegicus [4], the Efficacy result is “inactive”. Besides, in the experiment filed under Rattus norvegicus [5], the Activity was 45.7%. The MEC result in the experiment filed under Rattus norvegicus [6] was “inactive”. Besides, the outcome in the experiment listed under Rattus norvegicus [7] was inactive.

Values taken from ChEMBL document CHEMBL5260794, “Synthesis and biological evaluation of a new class of benzothiazines as neuroprotective agents” (Eur J Med Chem, 2017).
